# The source made the active and inactive calls. No cut-off for these calls is given here.
# Legend:
# [1] = tested on: MDA-MB-231; assay: Antiproliferative activity against human MDA-MB-231 cells after 48 hrs by MTT assay; assay type: functional, cell-based; settings: MDA-MB-231, 48 h
# Outline: (§1)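 Seeded at 1 × 10^4 cells/well, then exposed to DMSO or compound at 0.01, 0.1, 1, 5, 10 and 100 μM for 48 h. MTT (5 mg/mL in PBS) added for a further 4 h, formazan dissolved in DMSO, OD read at 550 nm. Quadruplicate wells per concentration. IC50 from curve fitting; mean ± SE of three independent experiments.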
# [2] = tested on: MCF7; assay: Antiproliferative activity against human MCF7 cells after 48 hrs by MTT assay; assay type: functional, cell-based; settings: MCF7, 48 h; outline: as §1
# [3] = tested on: HMEC; assay: Growth inhibition of human HMEC cells after 24 hrs
# [4] = tested on: MDA-MB-231; assay: Induction of apoptosis in human MDA-MB-231 cells assessed as downregulation of p65 NF-kappaB level at 10 to 30 uM after 48 hrs by Western blot analysis; assay type: functional, cell-based
# Outline: (§2)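 MDA-MB-231 cells treated 48 h with DMSO or compound. Lysates quantified by Bradford; 30 μg protein run on SDS-PAGE and transferred to PVDF. Blocked in 5% milk, then probed overnight: anti-Bcl-2 1:200, Bax 1:1000, PARP 1:10000, NF-κB p65 1:2000, caspase-3 1:1000, β-actin 1:20000. ECL detection.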
# [5] = tested on: MDA-MB-231; assay: Induction of apoptosis in human MDA-MB-231 cells assessed as downregulation of PARP level at 10 to 30 uM after 48 hrs by Western blot analysis; assay type: functional, cell-based; outline: as §2
# [6] = tested on: MDA-MB-231; assay: Induction of apoptosis in human MDA-MB-231 cells assessed as upregulation of Bax level at 10 to 30 uM after 48 hrs by Western blot analysis; assay type: functional, cell-based; outline: as §2
# [7] = cells; settings: Homo sapiens, NCI/ADR-RES, 48 h
# [8] = tested on: MDA-MB-231; assay: Induction of apoptosis in human MDA-MB-231 cells assessed as caspase3 cleavage at 10 to 30 uM after 48 hrs by Western blot analysis; assay type: functional, cell-based; outline: as §2
# [9] = tested on: MDA-MB-231; assay: Induction of apoptosis in human MDA-MB-231 cells assessed as downregulation of Bcl2 level at 10 to 30 uM after 48 hrs by Western blot analysis; assay type: functional, cell-based; outline: as §2
# [10] = tested on: MDA-MB-231; assay: Induction of apoptosis in human MDA-MB-231 cells assessed as upregulation of cleaved PARP level at 10 to 30 uM after 48 hrs by Western blot analysis; assay type: functional, cell-based; outline: as §2
# [11] = tested on: MDA-MB-231; assay: Induction of apoptosis in human MDA-MB-231 cells assessed as live cells at 10 uM after 24 hrs using FITC-annexin V and propidium iodide staining by flow cytometry (reference value: 83.45 to 89.30 %); assay type: functional
# [12] = tested on: MDA-MB-231; assay: Induction of apoptosis in human MDA-MB-231 cells assessed as upregulation of Bax level at 2.5 to 10 uM after 48 hrs by Western blot analysis; assay type: functional, cell-based; outline: as §2
# [13] = tested on: MDA-MB-231; assay: Induction of apoptosis in human MDA-MB-231 cells assessed as early apoptotic cells at 1 uM after 24 hrs using FITC-annexin V and propidium iodide staining by flow cytometry (reference value: 4.55 to 4.85 %); assay type: functional
# [14] = tested on: MDA-MB-231; assay: Induction of apoptosis in human MDA-MB-231 cells assessed as downregulation of p65 NF-kappaB level at 2.5 to 10 uM after 48 hrs by Western blot analysis; assay type: functional, cell-based; outline: as §2
# [15] = tested on: MDA-MB-231; assay: Induction of apoptosis in human MDA-MB-231 cells assessed as live cells at 5 uM after 24 hrs using FITC-annexin V and propidium iodide staining by flow cytometry (reference value: 83.45 to 89.30 %); assay type: functional
# [16] = tested on: MDA-MB-231; assay: Induction of apoptosis in human MDA-MB-231 cells assessed as late apoptotic cells at 10 uM after 24 hrs using FITC-annexin V and propidium iodide staining by flow cytometry (reference value: 5.5 to 11.0 %); assay type: functional
# [17] = tested on: MDA-MB-231; assay: Induction of apoptosis in human MDA-MB-231 cells after 24 hrs using FITC-annexin V and propidium iodide staining by flow cytometry; assay type: functional, cell-based
# [18] = tested on: MDA-MB-231; assay: Induction of apoptosis in human MDA-MB-231 cells assessed as dead cells at 1 uM after 24 hrs using FITC-annexin V and propidium iodide staining by flow cytometry (reference value: 0.3 to 1.00 %); assay type: functional
# [19] = tested on: MDA-MB-231; assay: Induction of apoptosis in human MDA-MB-231 cells assessed as early apoptotic cells at 10 uM after 24 hrs using FITC-annexin V and propidium iodide staining by flow cytometry (reference value: 4.55 to 4.85 %); assay type: functional
# [20] = tested on: MDA-MB-231; assay: Induction of apoptosis in human MDA-MB-231 cells assessed as dead cells at 10 uM after 24 hrs using FITC-annexin V and propidium iodide staining by flow cytometry (reference value: 0.3 to 1.00 %); assay type: functional
# [21] = tested on: MDA-MB-231; assay: Inhibition of colony formation of human MDA-MB-231 cells at 0.625 to 10 uM after 2 weeks by crystal violet staining-based GelCount method; assay type: functional, cell-based
# Outline: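 MDA-MB-231 cells seeded at 800/well and left 24 h. Then treated with 0.625–10 μM compound or DMSO, medium with compound renewed every 72 h for two weeks. Stained with 0.01% crystal violet for 10 min after PBS washes. Whole-well density quantified on GelCount. Triplicate; SD; one-way ANOVA.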
# [22] = tested on: MDA-MB-231; assay: Induction of apoptosis in human MDA-MB-231 cells assessed as late apoptotic cells at 5 uM after 24 hrs using FITC-annexin V and propidium iodide staining by flow cytometry (reference value: 5.5 to 11.0 %); assay type: functional
# [23] = tested on: MDA-MB-231; assay: Induction of apoptosis in human MDA-MB-231 cells assessed as downregulation of Bcl2 level at 2.5 to 10 uM after 48 hrs by Western blot analysis; assay type: functional, cell-based; outline: as §2
# [24] = tested on: MDA-MB-231; assay: Induction of apoptosis in human MDA-MB-231 cells assessed as early apoptotic cells at 5 uM after 24 hrs using FITC-annexin V and propidium iodide staining by flow cytometry (reference value: 4.55 to 4.85 %); assay type: functional
# [25] = tested on: MDA-MB-231; assay: Induction of apoptosis in human MDA-MB-231 cells assessed as dead cells at 5 uM after 24 hrs using FITC-annexin V and propidium iodide staining by flow cytometry (reference value: 0.3 to 1.00 %); assay type: functional
# [26] = tested on: MDA-MB-231; assay: Induction of apoptosis in human MDA-MB-231 cells assessed as live cells at 1 uM after 24 hrs using FITC-annexin V and propidium iodide staining by flow cytometry (reference value: 83.45 to 89.30 %); assay type: functional
# [27] = tested on: MDA-MB-231; assay: Induction of apoptosis in human MDA-MB-231 cells assessed as late apoptotic cells at 1 uM after 24 hrs using FITC-annexin V and propidium iodide staining by flow cytometry (reference value: 5.5 to 11.0 %); assay type: functional
# [28] = tested on: MDA-MB-231; assay: Induction of apoptosis in human MDA-MB-231 cells assessed as PARP cleavage after 48 hrs by Western blot analysis; assay type: functional, cell-based; outline: as §2
# [29] = tested on: MDA-MB-231; assay: Induction of apoptosis in human MDA-MB-231 cells assessed as caspase3 activation after 48 hrs by Western blot analysis; assay type: functional, cell-based; outline: as §2
# [30] = tested on: Mus musculus; assay: Toxicity in human MDA-MB-231 cells xenografted nude mouse assessed as change body weight at 5 mg/kg, ip administered 5 days per week for 10 days; assay type: organism-based; parameters: dose 5 mg/kg, route intraperitoneal; settings: in vivo
# Outline: (§3)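 Female nude mice, 4–6 weeks old, kept in a barrier unit on a 12 h light-dark cycle. Each mouse received 2.5 × 10^6 freshly harvested MDA-MB-231 cells in 100 μL PBS into the 3rd mammary fat pad. Mice were randomized into 3 groups. Once tumors reached 200 mm3, dosing was 5 mg/kg ip, 5 days/week for 10 days, in 50% DMSO/50% PEG. Tumor volume (0.5 × L × W2) and body weight were measured daily. One-way ANOVA.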
# [31] = tested on: MDA-MB-231; assay: Antitumor activity against human MDA-MB-231 cells xenografted in nude mouse assessed as inhibition of tumor growth at 5 mg/kg, ip administered 5 days per week for 10 days; assay type: functional, organism-based; parameters: dose 5 mg/kg; outline: as §3
structure (smiles),measurement,setting,value
C=C1C(=O)[C@]23[C@H](O)[C@H]1CC[C@H]2[C@]12C=CC(=O)C(C)(C)[C@H]1[C@H](O)[C@@]3(O)OC2,IC50,[1],9.39 µM
same,IC50,[2],3.48 µM
same,IC50,[3],10.1 µM
C=C1C(=O)[C@]23[C@H](O)[C@H]1CC[C@H]2[C@@]12CO[C@]3(O)[C@@H](O)[C@@H]1C(C)(C)CC[C@@H]2O [ORIDONIN],IC50,[1],28 µM
same,Activity,[4],Active
same,IC50,[2],4.36 µM
same,IC50,[3],5.6 µM
same,Activity,[5],Active
same,Activity,[6],Active
same,IC50,[7],> 30 µM
same,Activity,[8],inactive
same,Activity,[9],Active
same,Activity,[10],Active
C=C1C(=O)[C@@]23C(=O)[C@@H](O)[C@@H]4C(C)(C)[C@@H]5OC[C@]4(C(=O)/C5=C/OC)[C@@H]2CC[C@@H]1[C@H]3O,IC50,[1],> 30 µM
same,IC50,[2],10.2 µM
C=C1C(=O)[C@@]23[C@@H]4OC(C)(C)O[C@]25OC[C@]2(C(=O)C=CC(C)(C)[C@H]2[C@@H]5O)[C@@H]3CC[C@@H]14,IC50,[1],3.49 µM
same,IC50,[2],0.56 µM
same,IC50,[3],5.11 µM
C=C1C(=O)[C@@]23[C@@H]4OC(C)(C)O[C@]25OC[C@]2(C(=O)C(C=O)=CC(C)(C)[C@H]2[C@@H]5O)[C@@H]3CC[C@@H]14,Activity,[11],52.25%
same,IC50,[1],3.46 µM
same,IC50,[2],1.28 µM
same,IC50,[3],4.51 µM
same,Activity,[12],Active
same,Activity,[13],3.15%
same,Activity,[14],Active
same,Activity,[15],69.55%
same,Activity,[16],36.1%
same,Activity,[17],Dose-dependent effect
same,Activity,[18],0.2%
same,Activity,[19],11.2%
same,IC50,[7],6.55 µM
same,Activity,[20],0.45%
same,inhibition,[21],Active
same,Activity,[22],19.25%
same,Activity,[23],Active
same,Activity,[24],10.95%
same,Activity,[25],0.25%
same,Activity,[26],84.95%
same,Activity,[27],11.7%
same,Activity,[28],Dose-dependent effect
same,Activity,[29],Dose-dependent effect
C=C1C(=O)[C@]23[C@H](O)[C@H]1CC[C@H]2[C@@]12CO[C@]3(O)[C@@H](O)[C@@H]1C(C)(C)C=CC2=O,IC50,[1],2.23 µM
same,IC50,[2],1.31 µM
same,IC50,[3],4.95 µM
same,IC50,[7],5.82 µM
C=C1C(=O)[C@@]23C(=O)[C@@H](O)[C@@H]4C(C)(C)[C@@H]5OC[C@]4(C(=O)/C5=C\O)[C@@H]2CC[C@@H]1[C@H]3O,IC50,[1],> 30 µM
same,IC50,[2],> 30 µM
C=C1C(=O)[C@@]23[C@@H]4OC(C)(C)O[C@]25OC[C@]2(C=CC(=O)C(C)(C)[C@H]2[C@@H]5O)[C@@H]3CC[C@@H]14,Activity,[11],52.3%
same,IC50,[1],5.6 µM
same,IC50,[2],0.98 µM
same,IC50,[3],10.2 µM
same,Activity,[12],Active
same,Activity,[13],5.05%
same,Activity,[14],Active
same,Activity,[15],73%
same,Activity,[16],39.1%
same,Activity,[17],Dose-dependent effect
same,Activity,[18],0.55%
same,Activity,[19],8.3%
same,IC50,[7],6.02 µM
same,Activity,[20],0.3%
same,inhibition,[21],Active
same,Activity,[22],16.55%
same,Activity,[23],Active
same,Activity,[30],Non-toxic
same,Activity,[24],10.15%
same,Activity,[25],0.3%
same,TGI,[31],Active
same,Activity,[26],83.05%
same,Activity,[27],11.35%
same,Activity,[28],Dose-dependent effect
same,Activity,[29],Dose-dependent effect

# — ChEMBL document CHEMBL3085623, “Oridonin ring A-based diverse constructions of enone functionality: identification of novel dienone analogues effective for highly aggressive breast cancer by inducing apoptosis” (J Med Chem, 2013)
